Consider 6 compounds from ChEMBL document CHEMBL1149614, “Exomethylene pyranonucleosides: efficient synthesis and biological evaluation of 1-(2,3,4-trideoxy-2-methylene-beta-d-glycero-hex-3-enopyranosyl)thymine” (Bioorg Med Chem, 2007).

The test system of assay [1] is Caco-2. The assay is described as follows: Growth inhibition of human Caco-2 cells after 10 days. The class given is functional, cell-based. The note with it: Caco-2, 240 h. The gist of the method:
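Caco-2 monolayers in DMEM/10% fetal bovine serum received 3-fold dilutions from 0.5 mg/mL, six wells per compound, for 10 days at 37 °C, humidified. Colonies counted in each well. Results are mean % colony number of treated (n = 2) versus control (n = 24) wells.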

The nature of assay [2]: Tumor selectivity index, ratio of CC50 for human H4 cells to CC50 for human Caco-2 cells. The class given is functional. In outline:
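Ratio of 72 h crystal-violet CC50 in H4 cells to CC50 in Caco-2 cells.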

A further assay concerns H4. Put plainly: Cytotoxicity against human H4 cells after 72 hrs. The assay is classed as functional. The following applies: H4, 72 h. The gist of the method: (§1)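 H4 or Caco-2 cells (6 × 10⁶ per plate) treated with 3-fold serial dilutions from 0.5 mg/mL and held 72 h at 37 °C in a humidified incubator. Results are mean % of treated (n = 2) versus control (n = 24) absorbance.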

Assay [3] is described as follows: Cytotoxicity against rhesus monkey MA104 cells after 72 hrs. The note with it: Macaca mulatta, MA104, 72 h. The assay is classed as functional.
Assay [4] is described as follows: Tumor selectivity index, ratio of CC50 for human H4 cells to CC50 for rhesus monkey MA104 cells. The assay is classed as functional.
The subject of assay [5] is Caco-2. The assay is described as follows: Cytotoxicity against human Caco-2 cells after 72 hrs. The assay is classed as functional. The note with it: Caco-2, 72 h. In outline:
as §1

Assay [6] concerns Rotavirus. Put plainly: Antiviral activity against Rotavirus RF in rhesus monkey MA104 cells assessed as inhibition of infectivity following virus attachment after 72 hrs. The class given is functional, organism-based. The following applies: MA104, 72 h. In outline:
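Monolayers infected with rotavirus RF for 1 h at 37 °C in 5% CO2, then washed with unsupplemented DMEM and immediately given 3-fold serial dilutions from 0.5 mg/mL. Results are mean % of virus-only control absorbance (n = 6).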

Assay [7] can be described thus: Selectivity index, ratio of CC50 for rhesus monkey MA104 cells to IC50 for Rotavirus RF after attachment to MA104 cells.
Assay [8] has as its system Rotavirus. The assay is described as follows: Antiviral activity against Rotavirus RF infected in rhesus monkey MA104 cells assessed as neutralization of virus in solution before its attachment after 72 hrs. The following applies: MA104, 72 h. The class given is functional, organism-based. The gist of the method:
(§2)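 Threefold dilutions from 0.5 mg/mL were co-incubated with rotavirus RF in trypsin-supplemented DMEM for 12 h at 37 °C, 5% CO2, before infecting monolayers. Results are mean % of virus-only control (n = 6) for each dilution. IC50 taken from the concentration–effect curve.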

In assay [9] the test system is Rotavirus. Put plainly: Antiviral activity against Rotavirus RF in human Caco-2 cells assessed as neutralization of virus in solution before its attachment after 72 hrs. The assay is classed as functional, organism-based. The note with it: Caco-2, 72 h. In outline: as §2
Assay [10] can be described thus: Selectivity index, ratio of CC50 for rhesus monkey MA104 cells to IC50 for Rotavirus RF. The class given is functional.
Assay [11] is described as follows: Selectivity index, ratio of CC50 for human Caco-2 cells to IC50 for Rotavirus RF. The class given is functional.

Structures are written as SMILES.

As to `C=C1C=C[C@@H](COC(c2ccccc2)(c2ccccc2)c2ccccc2)O[C@H]1n1cc(C)c(=O)[nH]c1=O`, the IC50 (in general, the point on the concentration scale where inhibition reaches its midpoint) in the assay with Caco-2 [1] was found to be 0.4 µM; with Rotavirus [6], 4.06 µM. Besides, the results for the Ratio in assay [2] and in assay [4] were 0.04 and 0.16, respectively. In addition, the results for the 50% cytotoxic concentration (CC50) (in the assay with H4; in assay [3]; with Caco-2 [5]) were 40.6 µM, 244 µM and 1020 µM, respectively. The “Ratio CC50/IC50” value in assay [7] was found to be 60.
For the compound `Cc1cn([C@@H]2O[C@H](CO)[C@H](O)[C@H](O)C2=O)c(=O)[nH]c1=O`, the IC50 in the assay with Caco-2 [1] is 0.7 µM; with Rotavirus [8], 2.44 µM; in the assay with Rotavirus [9], 2.44 µM; with Rotavirus [6], 6.98 µM. In addition, the Ratio is on record as 25 in assay [2] and 8.3 in assay [4]. The CC50 (in general, the concentration that lowers cell viability or growth by half) was 1750 µM in the assay with H4, 210 µM in assay [3] and 69.9 µM with Caco-2 [5]. Also, the “Ratio CC50/IC50” value came out at 85.9 in [10], 28.65 in assay [11] and 30.03 in assay [7].
Turning to `C=C1[C@@H](O)[C@@H](O)[C@@H](CO)O[C@H]1n1cc(C)c(=O)[nH]c1=O`, the IC50 in the assay with Caco-2 [1] was determined as 21.1 µM; in the assay with Rotavirus [8], 2.46 µM; with Rotavirus [9], 2.46 µM; with Rotavirus [6], 7.03 µM. Moreover, the Ratio in assay [2] came out at 24.9; in assay [4], 8.3. In addition, the CC50 in the assay with H4 was determined as 1760 µM; in [3], 211 µM; in the assay with Caco-2 [5], 70.4 µM. Also, the “Ratio CC50/IC50” value in [10] is 85.8; in assay [11] it was 28.61; in assay [7], 30.03.
Regarding `O=c1[nH]cc(F)c(=O)[nH]1` [FLUOROURACIL], the Ratio in assay [2] is given as 10; in [4], 16.67. Further, the cytotoxic concentration (CC50) in the assay on H4 was 3840 µM; in assay [3], 231 µM.
For the compound `Cc1cn([C@H]2C[C@H](N=[N+]=[N-])[C@@H](CO)O2)c(=O)[nH]c1=O` [ZIDOVUDINE], the IC50 with Rotavirus [8] is 74.6 µM; in the assay on Rotavirus [6] it was 22.4 µM. The results for the “Ratio CC50/IC50” value in assay [10], in [11] and in assay [7] were 3.01, 0.75 and 10.03, respectively.
On to `C=C1C=C[C@@H](CO)O[C@H]1n1cc(C)c(=O)[nH]c1=O`, for which the IC50 with Caco-2 [1] and in the assay with Rotavirus [6] was 79.9 µM each time. Also, the figures for the Ratio in [2] and in assay [4] were 0.0014 and 0.0058, respectively. Further, the CC50 with H4 worked out at 2.8 µM; in assay [3] it was 480 µM; with Caco-2 [5], 2000 µM. For the same compound, in assay [7], the “Ratio CC50/IC50” value was determined as 5.99.
